Source: PubChem (The Scripps Research Institute Molecular Screening Center)
An excerpt weighted towards active compounds, which were near 1.8% of everything screened.
TCR CD3 inh: blocks the human TCR-CD3 interaction. TAMRA-labeled TCR probe fluorescence, biochemical. actives 0.37% (n = 360,000). inhibition, % at 9.4 µM; in the data active means inhibition above about 19%;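 further: recombinant mutant TCR 2C K166C tagged with TAMRA read by polarization; 0% = receptor in buffer alone and 100% = receptor with positive control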
HTRA1 inhibitor: HTRA1 (human) protease inhibition; Q92743; recombinant HTRA1, FP-rhodamine activity-based probe, fluorescence polarization; inhibition, % at 5.96 µM; actives 0.5% (n = 340,000); AID 504803; in the data active means inhibition above about 36%;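 further: 0% = enzyme with DMSO and 100% = wells lacking enzyme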
SIAE inh: inhibitors of human sialic acid acetylesterase SIAE; actives 0.69% (n = 370,000); inhibition, % at 9.66 µM; Q9HAT2; SIAE FP-Rh probe binding, fluorescence polarization;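 active means inhibition above a cutoff: mean of compounds within the control limits plus 3 SD of those, cut at about 17% in these data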;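 further: 0% = plate median of compound wells and 100% = probe without SIAE protein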
Target sequence (Q9HAT2 whole entry, looked up): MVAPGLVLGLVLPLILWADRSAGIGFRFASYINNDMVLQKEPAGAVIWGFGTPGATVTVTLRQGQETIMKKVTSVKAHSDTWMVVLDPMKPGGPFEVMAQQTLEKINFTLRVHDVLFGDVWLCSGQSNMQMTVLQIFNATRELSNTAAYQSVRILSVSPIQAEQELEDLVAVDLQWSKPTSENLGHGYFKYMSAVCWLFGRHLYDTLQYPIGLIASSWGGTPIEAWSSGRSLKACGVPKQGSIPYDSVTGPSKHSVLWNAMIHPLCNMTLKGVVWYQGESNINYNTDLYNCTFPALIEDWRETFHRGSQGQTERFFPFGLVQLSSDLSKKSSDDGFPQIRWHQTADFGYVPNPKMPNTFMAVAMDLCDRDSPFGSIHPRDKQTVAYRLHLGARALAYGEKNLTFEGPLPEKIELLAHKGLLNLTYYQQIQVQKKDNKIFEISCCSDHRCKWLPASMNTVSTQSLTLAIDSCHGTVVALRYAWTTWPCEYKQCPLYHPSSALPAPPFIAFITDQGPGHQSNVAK
Tn7 DDE FP: disrupts Tn7 cyclic peptide binding to fibrin D-Dimer-E complex; P02675; FP displacement of FITC-Tn7 peptide from fibrin DD(E); 0% = median of compound wells per plate; inhibition, % at 8.3 µM; actives 0.13% (n = 370,000);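 active means inhibition above the mean of compounds falling within the control limits plus 3 SD of them, cut at about 14% in these data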;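 further: 0% = plate median of compound wells and 100% = 10 µM Aha-Tn7 peptide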
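Assay system: Human fibrin DD(E) protein | Medium: Tris buffer with calcium and detergent, pH 7.8 | Reagent: 0.1 µM fluorescent Tn7 | Compound dosing: Single point at 8.3 µM | Times: 10 min preincubation, 3 h with tracer, room temperature | Detection: Fluorescence polarization of the labelled Tn7 tracer | Controls: Aha-Tn7 high control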
DDE Tn6 FP inh: DD(E)-Tn6 binding inhibition, primary FP screen; P02675; inhibition, % at 8.3 µM; actives 0.21% (n = 370,000); AID 720509; Fibrin DD(E) TRITC-Tn6 fluorescence polarization displacement;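 active means inhibition above a per-campaign cutoff: mean of compounds within control limits plus 3 SD, cut at about 15% in these data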;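 further: 0% = median of all compound wells on the plate and 100% = blocking peptide control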
mABHD4 FP: ABHD4 (mouse) inhibition, primary FP screen. inhibition, % at 8.92 µM. purified mABHD4, FP-Rh probe fluorescence polarization. actives 0.54% (n = 370,000);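 active means inhibition exceeding the mean over every tested compound plus 3 SD, cut at about 30% in these data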;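 further: 0% = plate median of compound wells and 100% = S159A mutant with DMSO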
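Material: mouse ABHD4 enzyme, wild type; Benchmarks: S159A mutant high control, sample median low control; Buffer or medium: HEPES pH 7.0, NaCl, Pluronic buffer; Signal: fluorescence polarization; Read-out: percent inhibition of probe binding, normalized to plate controls; Timing: pre-incubation 45 min, probe exposure 60 min, at 25 °C; Dosing: 8.92 µM, single dose.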
HTRA1 inh conf: HTRA1 (human) inhibition, confirmation; shares compounds with HTRA1 inhibitor; recombinant HTRA1, FP-rhodamine activity-based probe, fluorescence polarization; inhibition, % at 5.96 µM; actives 66% (n = 1,600); AID 540248;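 active means mean inhibition over three repeats above a set limit taken from the earlier primary screen, cut at about 37% in these data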;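 further: 0% = HTRA1 with DMSO and 100% = wells lacking HTRA1; inhibitors block probe binding so polarization drops and inhibition rises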
Numbers without * were called inactive; nt = no result shown; + = active, no number.

SMILES	TCR CD3 inh	HTRA1 inhibitor	SIAE inh	Tn7 DDE FP	DDE Tn6 FP inh	mABHD4 FP	HTRA1 inh conf
O=C(C(=O)N1CCC(CNS(=O)(=O)c2ccc(F)c(F)c2)CC1)c1cc2ccccc2o1	2	nt	2	3	0	-3	nt
O=C(Oc1c(CN2CCOCC2)cc(Cl)c2cccnc12)c1ccccc1Cl	-5	37*	16	-5	-3	12	39*
Cc1ccc(-c2c(C#N)c(N)n(-c3ccccc3)c(=O)c2C#N)cc1	0	8	1	-8	3	-3	nt
COc1ccc(C(=O)N/N=C/c2c[nH]c3ccccc23)cc1	1	0	0	3	-6	-3	nt
CC1(NC(=O)C23CC4CC(CC(C4)C2)C3)CCS(=O)(=O)C1 (stereo not drawn)	-11	-1	-4	-7	-2	6	nt
O=C1c2[nH]nc(-c3ccccc3)c2C(c2cccc(C(F)(F)F)c2)N1c1ccccc1 (stereo not drawn)	-1	nt	-32	0	1	-33	nt
COC(=O)C1CN(Cc2ccc(F)cc2)CCS(=O)(=O)N1Cc1ccc(C)cc1 (stereo not drawn)	nt	nt	-1	-4	-1	-3	nt
COC(=O)C1CN(Cc2ccc(OC)cc2)CCS(=O)(=O)N1Cc1ccc(C(F)(F)F)cc1 (stereo not drawn)	nt	nt	2	-7	-2	-11	nt
O=C(Oc1c(Cl)cc(Cl)c2cccnc12)c1cccs1	-5	45*	10	1	4	15	24
Cc1ccc(NCC(=O)c2ccccc2)cc1Cl	3	2	0	6	1	-1	nt
O=C(NC1CCCC1)[C@@H]1CCCN1C(=O)[C@@H](NS(=O)(=O)c1ccc(F)cc1F)c1ccccc1	-2	nt	-3	2	-5	-6	nt
CCCCCN1CCCCC(NC(=O)CSc2ccccc2)C1=O (stereo not drawn)	nt	nt	-3	0	-3	-3	nt
CC(C)C[C@@H]1NC(=O)[C@H]2C[C@@]3(C)c4ccccc4N[C@H]3N2C1=O	nt	nt	3	-5	-3	6	nt
CCOc1ccc(N2C(=O)CS/C2=C(\C(Cl)=C(Cl)Cl)[N+](=O)[O-])cc1	nt	42*	nt	nt	nt	nt	+
OCCN1CCN(Cc2cc(Cl)c3cccnc3c2O)CC1	6	52*	4	-6	6	4	54*
O=C(NC(=S)NNC(=O)c1cc2ccccc2cc1O)c1ccco1	7	45*	0	-5	-4	15	35
CCCCCCCCCCCCC/C=C/[C@@H](O)[C@@H](N)CO	10	38*	-1	5	-3	20	67*
O=C(Oc1ccc(/C=N/NC(=O)c2ccccc2O)cc1)c1ccccc1	1	41*	-4	1	-7	-6	-6
COC(=O)[C@]12CCCCC=C1N(Cc1ccc(OC)cc1)C(=O)[C@@H]2CC(=O)NCC12CC3CC(CC(C3)C1)C2	nt	nt	-3	-9	-5	-3	nt
CCc1noc(C)c1C(=O)Oc1ccc(N(C)S(=O)(=O)c2ccccc2)cc1	-14	36*	5	0	5	-13	30
Cc1cc(N=Nc2ccc(C)c(N=Nc3cc(C)c(N)cc3N)c2)c(N)cc1N	2	77*	11	-1	-19	27	74*
COC(=O)C1=C(C)N(Cc2cccc(C(F)(F)F)c2)C(=NCc2ccc(OC)cc2)NC1c1cccc(F)c1 (stereo not drawn)	-5	nt	-3	7	4	21	nt
CC(C)NC(=S)N/N=C/c1cc(Br)ccc1O	9	37*	16	0	6	8	49*
FC(F)(F)c1cnc(NNC(=S)Nc2ccc(Cl)cc2)c(Cl)c1	-2	49*	8	1	-34	14	54*
CCSc1nc2sc3c(c2c(=O)[nH]1)CCc1ccccc1-3	6	-14	3	2	5	16	nt
SMILES	TCR CD3 inh	HTRA1 inhibitor	SIAE inh	Tn7 DDE FP	DDE Tn6 FP inh	mABHD4 FP	HTRA1 inh conf
CSCC[C@@H](CO)NC(=O)[C@H]1O[C@@H](n2ccc(=O)[nH]c2=O)[C@H](O)[C@@H]1O	0	nt	3	2	3	6	nt
C=CCOc1ccc(C2OC34CCCCC3C(C#N)(C#N)C2(C#N)C(=N)O4)cc1 (stereo not drawn)	nt	38*	nt	nt	nt	nt	-3
O=C(COC(=O)c1nc(Cl)ccc1Cl)Nc1ncc(Cl)cc1Cl	0	63*	8	5	0	-2	6
CCCn1c(CNc2ccccc2O)nc2ccccc21	-5	44*	6	-3	-1	27	59*
OCc1ccccc1CNCc1ccccc1	6	3	2	5	1	-1	nt
CCCCCCCCN1C(=O)[C@@H](CC(=O)N2CCCCC2)C[C@@]2(C(=O)OC)C1=C[C@H](C1CCCC1)O[C@@H]2C	6	nt	10	3	3	-2	nt
CC(COc1cc(F)cc(F)c1)CN1CCC(C(O)(c2ccccc2)c2ccccc2)CC1 (stereo not drawn)	nt	nt	-9	-1	7	-2	nt
O=C(O)Cc1ccc(N=Nc2c(O)c(C(=O)O)cc3ccccc23)cc1	10	45*	7	7	-9	22	43*
O=C(O)C1=C2C(=O)Nc3cccc(c32)C2(C1)C(=O)Nc1ccccc12 (stereo not drawn)	0	37*	9	5	-7	33*	12
O=C(NC1CC1)C1Nc2ccc(OC(F)(F)F)cc2C2C=CCC12 (stereo not drawn)	-12	48*	3	-5	2	28	-3
O=C(CCC(=O)c1cccs1)NNC(=O)c1ccc(Cl)cc1	-2	1	2	-1	3	-4	nt
COc1ccc(C(NC(C)=O)c2cc(Cl)c3cccnc3c2O)cc1OC (stereo not drawn)	-2	42*	15	9	7	6	56*
CC1Cc2ccccc2N1C(=O)COC(=O)c1c2c(nc3ccccc13)CCCCC2 (stereo not drawn)	-2	-37	-14	1	-5	-6	nt
COc1ccc(C(=O)Oc2ccc3oc(=O)sc3c2)cc1	1	45*	-25	-10	2	-12	6
O=C(Nc1nc2ncccn2c1-c1ccccc1)c1ccccc1	nt	nt	0	-3	5	6	nt
O=S1(=O)Nc2c(ccc3cccnc23)-c2ccccc21	nt	36*	nt	nt	nt	nt	31
CC(CCN1CCC(C(O)(c2ccccc2)c2ccccc2)CC1)Oc1ccccc1C#N (stereo not drawn)	nt	nt	0	-11	-7	3	nt
COc1cc(/C=C(\C#N)C(=O)c2ccc(O)c(O)c2)cc(I)c1O	23*	41*	-10	3	0	-6	30
CCOC(=O)CSc1nc2ccc(NC(C)=O)cc2s1	-5	8	3	-1	7	-1	nt
COc1cc(CNc2ccc(N3CCCCC3)cc2)ccc1OCC(=O)NC(C)(C)C	0	41*	7	-5	-8	27	8
CCC(C)(C)C(=O)N1CCC(C(=O)NC2CCCc3ccccc32)CC1 (stereo not drawn)	nt	nt	-6	-1	-5	0	nt
